Laboratory results taken from ChEMBL document CHEMBL1165965, “Synthesis and structure-activity relationships of 1,2,3,4-tetrahydropyrido[2,3-b]pyrazines as potent and selective inhibitors of the anaplastic lymphoma kinase” (Bioorg Med Chem, 2010).
pIC50: −log10 of the molar value.

Assays:
[1] = molecular target: T1, Serine/threonine-protein kinase TAO1 (Homo sapiens) (UniProt Q7L7X3); experiment: Inhibition of TAOK1 at 1 uM
T1 sequence (whole entry): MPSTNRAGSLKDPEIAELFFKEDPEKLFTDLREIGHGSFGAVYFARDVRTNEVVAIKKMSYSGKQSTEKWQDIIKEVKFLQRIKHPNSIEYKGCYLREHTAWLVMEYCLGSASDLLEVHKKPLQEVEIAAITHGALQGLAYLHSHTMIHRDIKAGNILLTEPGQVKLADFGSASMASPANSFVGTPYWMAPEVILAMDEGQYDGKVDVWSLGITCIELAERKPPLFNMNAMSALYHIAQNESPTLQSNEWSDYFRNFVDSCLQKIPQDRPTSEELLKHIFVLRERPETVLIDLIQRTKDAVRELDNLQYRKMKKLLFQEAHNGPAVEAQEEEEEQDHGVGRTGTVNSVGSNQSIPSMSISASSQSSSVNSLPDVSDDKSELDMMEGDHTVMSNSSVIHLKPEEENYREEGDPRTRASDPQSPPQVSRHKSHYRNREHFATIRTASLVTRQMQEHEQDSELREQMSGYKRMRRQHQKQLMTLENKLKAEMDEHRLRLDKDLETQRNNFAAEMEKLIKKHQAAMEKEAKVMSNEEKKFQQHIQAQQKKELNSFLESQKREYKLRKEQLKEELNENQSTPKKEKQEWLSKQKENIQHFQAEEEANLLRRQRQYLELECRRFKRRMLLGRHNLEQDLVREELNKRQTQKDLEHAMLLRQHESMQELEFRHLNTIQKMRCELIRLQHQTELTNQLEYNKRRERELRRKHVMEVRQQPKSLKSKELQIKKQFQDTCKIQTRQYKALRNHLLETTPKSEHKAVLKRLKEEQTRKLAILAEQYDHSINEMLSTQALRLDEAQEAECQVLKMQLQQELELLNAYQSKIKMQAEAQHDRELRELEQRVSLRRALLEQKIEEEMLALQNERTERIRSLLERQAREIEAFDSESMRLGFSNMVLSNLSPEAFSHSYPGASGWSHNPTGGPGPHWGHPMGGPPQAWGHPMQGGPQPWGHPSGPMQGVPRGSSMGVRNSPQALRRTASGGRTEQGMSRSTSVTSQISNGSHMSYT

[2] = molecular target: T2, Serine/threonine-protein kinase TAO3 (Homo sapiens) (UniProt Q9H2K8); experiment: Inhibition of TAOK3 at 1 uM
T2 sequence (whole entry): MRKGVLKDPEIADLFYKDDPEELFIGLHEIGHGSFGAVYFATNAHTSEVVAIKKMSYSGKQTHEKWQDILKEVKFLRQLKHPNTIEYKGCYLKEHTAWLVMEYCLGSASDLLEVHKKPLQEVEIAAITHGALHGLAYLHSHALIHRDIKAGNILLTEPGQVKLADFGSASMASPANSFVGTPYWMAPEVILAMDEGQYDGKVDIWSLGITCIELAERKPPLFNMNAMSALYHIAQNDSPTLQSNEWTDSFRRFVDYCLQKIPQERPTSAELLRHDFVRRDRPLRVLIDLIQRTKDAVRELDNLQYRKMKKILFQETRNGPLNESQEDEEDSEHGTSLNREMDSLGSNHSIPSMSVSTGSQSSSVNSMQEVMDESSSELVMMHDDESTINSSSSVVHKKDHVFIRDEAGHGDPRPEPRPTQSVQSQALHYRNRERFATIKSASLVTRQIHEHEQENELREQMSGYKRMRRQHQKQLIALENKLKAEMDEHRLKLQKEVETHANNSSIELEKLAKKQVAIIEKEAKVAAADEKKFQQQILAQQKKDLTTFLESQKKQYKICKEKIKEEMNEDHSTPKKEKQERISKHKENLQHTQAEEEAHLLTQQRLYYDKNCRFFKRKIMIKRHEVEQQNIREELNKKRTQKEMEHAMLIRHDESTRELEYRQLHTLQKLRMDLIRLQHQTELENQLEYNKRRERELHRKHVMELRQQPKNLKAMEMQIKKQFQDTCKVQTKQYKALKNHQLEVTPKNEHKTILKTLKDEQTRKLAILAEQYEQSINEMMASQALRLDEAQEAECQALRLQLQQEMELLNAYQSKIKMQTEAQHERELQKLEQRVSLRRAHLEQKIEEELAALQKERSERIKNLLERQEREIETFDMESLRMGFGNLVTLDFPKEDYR

[3] = molecular target: T1, Serine/threonine-protein kinase TAO1 (Homo sapiens); experiment: Inhibition of TAO1 at 1 uM
[4] = molecular target: Fibroblast growth factor receptor 1 (Homo sapiens) (UniProt P11362); experiment: Inhibition of FGFR1 at 1 uM
Outline: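 Single-concentration screen using Ambit Bioscience KINOMEscan technology across a panel of 250–400 kinases. Per-kinase inhibition from this screen was summarized as S(90), the fraction of kinases inhibited by more than 90%.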

[5] = molecular target: ALK tyrosine kinase receptor (Homo sapiens, UniProt Q9UM73); experiment: Inhibition of ALK phosphorylation in human Karpas-299 cells by immunoblotting and ELISA; type: cell-based
Outline: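 Karpas-299 cells were treated with compound, then lysed in Tris pH 7.5 / 1% Triton X-100 buffer containing phosphatase and protease inhibitors, briefly sonicated and cleared. For immunoblots, SDS–PAGE was probed with phospho-NPM-ALK(Y664) or total ALK antibodies and bands were quantified by ECL. For ELISA, lysates were captured overnight at 4 °C on anti-ALK, detected with anti-phospho-ALK(Y664) plus AP secondary, and read by 4-MeUP fluorescence.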

Chain of Fibroblast growth factor receptor 1 (Homo sapiens) (P11362 22-822 limits assumed): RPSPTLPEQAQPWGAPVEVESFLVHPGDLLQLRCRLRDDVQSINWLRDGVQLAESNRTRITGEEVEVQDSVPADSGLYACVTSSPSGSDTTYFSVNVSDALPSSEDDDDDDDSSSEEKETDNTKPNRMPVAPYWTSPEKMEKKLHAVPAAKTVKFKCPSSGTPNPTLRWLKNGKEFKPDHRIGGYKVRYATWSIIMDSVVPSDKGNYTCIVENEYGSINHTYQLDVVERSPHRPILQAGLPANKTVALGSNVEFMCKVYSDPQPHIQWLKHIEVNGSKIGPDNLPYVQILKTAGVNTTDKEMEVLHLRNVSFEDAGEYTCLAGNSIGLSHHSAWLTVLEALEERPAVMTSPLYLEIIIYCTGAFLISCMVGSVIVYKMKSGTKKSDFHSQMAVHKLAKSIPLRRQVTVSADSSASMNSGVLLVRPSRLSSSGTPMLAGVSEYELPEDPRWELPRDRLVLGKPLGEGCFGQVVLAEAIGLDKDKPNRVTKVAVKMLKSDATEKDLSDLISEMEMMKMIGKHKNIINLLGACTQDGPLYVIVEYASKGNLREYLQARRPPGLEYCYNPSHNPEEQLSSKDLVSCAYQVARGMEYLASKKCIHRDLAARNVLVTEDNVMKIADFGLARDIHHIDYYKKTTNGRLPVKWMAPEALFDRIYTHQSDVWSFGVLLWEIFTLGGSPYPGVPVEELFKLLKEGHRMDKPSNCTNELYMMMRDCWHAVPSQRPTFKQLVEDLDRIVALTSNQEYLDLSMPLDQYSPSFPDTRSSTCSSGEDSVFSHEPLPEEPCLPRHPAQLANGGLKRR
Chain of ALK tyrosine kinase receptor (Q9UM73 whole entry): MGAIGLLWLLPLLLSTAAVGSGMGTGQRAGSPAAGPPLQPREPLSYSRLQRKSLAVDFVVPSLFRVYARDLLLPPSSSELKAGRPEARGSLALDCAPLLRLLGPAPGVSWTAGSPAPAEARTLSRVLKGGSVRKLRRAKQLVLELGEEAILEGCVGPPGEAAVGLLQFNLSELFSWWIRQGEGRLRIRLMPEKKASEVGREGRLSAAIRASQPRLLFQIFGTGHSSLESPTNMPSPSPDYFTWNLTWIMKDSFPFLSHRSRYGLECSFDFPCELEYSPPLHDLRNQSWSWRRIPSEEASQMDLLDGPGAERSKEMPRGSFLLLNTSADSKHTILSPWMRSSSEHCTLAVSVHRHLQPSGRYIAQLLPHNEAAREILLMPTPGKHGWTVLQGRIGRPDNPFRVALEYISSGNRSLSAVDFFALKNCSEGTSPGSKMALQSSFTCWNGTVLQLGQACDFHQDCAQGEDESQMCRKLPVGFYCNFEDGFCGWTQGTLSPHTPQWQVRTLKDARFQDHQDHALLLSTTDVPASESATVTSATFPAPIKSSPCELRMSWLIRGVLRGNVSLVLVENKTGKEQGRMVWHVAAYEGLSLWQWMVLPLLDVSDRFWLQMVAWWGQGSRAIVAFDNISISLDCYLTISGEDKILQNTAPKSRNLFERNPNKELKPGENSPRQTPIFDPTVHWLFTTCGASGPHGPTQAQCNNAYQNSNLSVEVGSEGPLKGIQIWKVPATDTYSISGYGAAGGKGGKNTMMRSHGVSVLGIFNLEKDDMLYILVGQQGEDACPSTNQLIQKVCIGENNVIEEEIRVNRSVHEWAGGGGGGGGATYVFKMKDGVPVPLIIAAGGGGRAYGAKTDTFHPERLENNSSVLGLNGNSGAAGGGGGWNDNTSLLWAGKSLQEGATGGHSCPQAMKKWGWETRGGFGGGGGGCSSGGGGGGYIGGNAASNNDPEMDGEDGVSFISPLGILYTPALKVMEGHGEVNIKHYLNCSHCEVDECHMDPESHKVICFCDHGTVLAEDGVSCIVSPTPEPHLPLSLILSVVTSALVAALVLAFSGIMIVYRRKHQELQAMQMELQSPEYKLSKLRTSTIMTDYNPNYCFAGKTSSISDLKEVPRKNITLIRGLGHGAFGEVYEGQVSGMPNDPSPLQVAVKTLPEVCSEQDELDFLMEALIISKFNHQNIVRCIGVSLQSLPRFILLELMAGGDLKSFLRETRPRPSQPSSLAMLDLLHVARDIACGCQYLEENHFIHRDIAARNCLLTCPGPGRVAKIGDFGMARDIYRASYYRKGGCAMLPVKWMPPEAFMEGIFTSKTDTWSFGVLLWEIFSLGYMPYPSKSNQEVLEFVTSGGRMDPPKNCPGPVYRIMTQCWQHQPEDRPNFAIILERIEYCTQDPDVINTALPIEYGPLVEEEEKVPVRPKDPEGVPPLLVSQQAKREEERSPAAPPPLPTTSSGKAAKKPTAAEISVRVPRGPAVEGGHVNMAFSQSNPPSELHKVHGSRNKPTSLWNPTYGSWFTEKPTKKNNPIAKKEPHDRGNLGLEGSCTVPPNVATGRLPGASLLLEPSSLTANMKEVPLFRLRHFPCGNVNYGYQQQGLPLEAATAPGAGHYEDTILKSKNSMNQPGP

Row | SMILES | inhibition [1] | inhibition [2] | inhibition [3] | inhibition [4] | pIC50 [5]
1 | CN1CCN(c2ccc(-c3cnc4c(c3)N(Cc3cc(Cl)ccc3Cl)CCN4)cn2)CC1 | < 50% | < 50% | < 50% | < 50% | –
2 | CN1CCN(c2ccc(-c3cnc4c(c3)N(Cc3cc(Cl)ccc3C(F)(F)F)CCN4)cn2)CC1 | < 50% | < 50% | < 50% | < 50% | –
3 | CN1CCN(c2ccc(-c3cnc4c(c3)N(Cc3c(F)ccc(F)c3Cl)CCN4)cn2)CC1 | < 50% | < 50% | < 50% | < 50% | –
4 | O=C(c1ccc(-c2cnc3c(c2)N(Cc2cc(Cl)ccc2C(F)(F)F)CCN3)cc1)N1CCC(N2CCCC2)CC1 | – | – | – | < 50% | 6.60
5 | COC1CCN(C(=O)c2ccc(-c3cnc4c(c3)N(Cc3cc(Cl)ccc3C(F)(F)F)CCN4)cc2)CC1 | – | – | – | < 50% | 6.35
6 | FC(F)(F)c1ccc(Cl)cc1CN1CCNc2ncc(-c3ccnc(N4CCNCC4)c3)cc21 | < 50% | < 50% | < 50% | < 50% | 6.82
7 | CN1CCN(c2ccc(-c3cnc4c(c3)N(Cc3cc(F)ccc3F)CCN4)cn2)CC1 | < 50% | < 50% | < 50% | < 50% | 6.70
8 | O=C(c1ccc(-c2cnc3c(c2)N(Cc2cc(Cl)ccc2C(F)(F)F)CCN3)cc1)N1CCCCC1 | – | – | – | < 50% | –
9 | CC(=O)N1CCN(c2cc(-c3cnc4c(c3)N(Cc3cc(Cl)ccc3C(F)(F)F)CCN4)ccn2)CC1 | < 50% | < 50% | < 50% | < 50% | 6.60
10 | O=C(O)c1ccc(-c2cnc3c(c2)N(Cc2cc(Cl)ccc2C(F)(F)F)CCN3)cc1 | – | – | – | < 50% | –
